Assay results reported in ChEMBL document CHEMBL2407050, “Wilsonols A-L, megastigmane sesquiterpenoids from the leaves of Cinnamomum wilsonii” (J Nat Prod, 2013).
The source made the active and inactive calls. Unless noted, the calls are words filed in the database; no cut-off is given here.

Legend:
[1] = Cytotoxicity against mouse T lymphocytes after 48 hrs by CCK-8 assay; conditions: t-cell
In short: (§1)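 Splenocyte toxicity run without ConA or LPS at 5 × 10⁶ cells/200 μL/well. Cultured 48 h at 37 °C, 5% CO₂ with CCK-8 during the final 4 h; A450 read against a 600 nm reference. Viability (%) = compound OD450 / […] OD450 × 100.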

SW480 = experiment: Cytotoxicity against human SW480 cells after 48 hrs by MTS assay; assay type: functional, cell-based; conditions: SW480, 48 h
In short: (§2)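 Cells grown in DMEM or RPMI-1640 with 10% FBS at 37 °C under 5% CO₂. Adherent cells plated 12 h before dosing; suspension cells plated at dosing, initial density 1 × 10⁵ cells/mL. MTS (5 mg/mL stock) added for 4 h at 37 °C, then SDS lysis and OD at 595 nm. IC50 by Reed–Muench.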

A549 [2] = experiment: Cytotoxicity against human A549 cells after 48 hrs by MTS assay; assay type: functional, cell-based; conditions: A549, 48 h; in short: as §2
HL-60 = experiment: Cytotoxicity against human HL60 cells after 48 hrs by MTS assay; assay type: functional, cell-based; conditions: HL-60, 48 h; in short: as §2
SMMC-7721 [3] = experiment: Cytotoxicity against human SMMC7721 cells after 48 hrs by MTS assay; assay type: functional, cell-based; conditions: SMMC-7721, 48 h; in short: as §2
T-cell = experiment: Inhibition of ConA-induced mouse T lymphocytes proliferation after 48 hrs by CCK-8 assay; assay type: functional
In short: (§3)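 Murine splenocytes, 2.5 × 10⁶ per well, co-treated with compounds at various concentrations plus ConA (5 μg/mL, T-cell stimulus) or LPS (B-cell stimulus). Cultured 48 h at 37 °C, 5% CO₂; CCK-8 added for the last 4 h, A450 read against a 600 nm reference. Triplicate means; change expressed relative to the stimulated positive control. >10% inhibition counted as active.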

[4] = Cytotoxicity against mouse B lymphocytes after 48 hrs by CCK-8 assay; conditions: b-cell; in short: as §1
MCF7 [5] = experiment: Cytotoxicity against human MCF7 cells after 48 hrs by MTS assay; assay type: functional, cell-based; conditions: MCF7, 48 h; in short: as §2
[6] = Selectivity index, ratio of IC50 for human BEAS2B cells to IC50 for human SW480 cells; assay type: functional
In short: (§4)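 Ratio of the Beas-2B IC50 to the IC50 for each cancer line. Both IC50s come from the 48 h MTS viability assay with Reed–Muench calculation.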

[7] = Cytotoxicity against human BEAS2B cells after 48 hrs by MTS assay; assay type: cell-based; conditions: beas-2b; in short: as §2
[8] = Selectivity index, ratio of IC50 for human BEAS2B cells to IC50 for human HL60 cells; assay type: functional; in short: as §4
SMMC-7721 [9] = experiment: Selectivity index, ratio of IC50 for human BEAS2B cells to IC50 for human SMMC7721 cells; assay type: functional; in short: as §4
MCF7 [10] = experiment: Selectivity index, ratio of IC50 for human BEAS2B cells to IC50 for human MCF7 cells; assay type: functional; in short: as §4
A549 [11] = experiment: Selectivity index, ratio of IC50 for human BEAS2B cells to IC50 for human A549 cells; assay type: functional; in short: as §4
B-cell = experiment: Inhibition of LPS-induced mouse B lymphocytes proliferation after 48 hrs by CCK-8 assay; assay type: functional; in short: as §3

C[C@@H]1[C@H](O)[C@@H](O)CC(C)(C)[C@@]1(O)/C=C/[C@@H](C)O [WILSONOL B]
Activity [1]: Non-toxic | IC50 (SW480): > 10 µM | IC50 (A549 [2]): > 10 µM | IC50 (HL-60): > 10 µM | IC50 (SMMC-7721 [3]): > 10 µM | inhibition (T-cell): Active | Activity [4]: Non-toxic | IC50 (MCF7 [5]): > 10 µM

CC1=C(CC[C@H](C)O)C(C)(C)C[C@H](O[C@@H]2O[C@H](CO)[C@@H](O)[C@H](O)[C@H]2O)C1
Activity [1]: Non-toxic | Ratio IC50 [6]: >16 | IC50 (SW480): 12 µM | IC50 (A549 [2]): 2.5 µM | IC50 (HL-60): 5 µM | IC50 (SMMC-7721 [3]): 3.1 µM | Activity [7]: Non-toxic | Ratio IC50 [8]: >16 | Ratio IC50 (SMMC-7721 [9]): >16 | Ratio IC50 (MCF7 [10]): >16 | Activity [4]: Non-toxic | IC50 (MCF7 [5]): 3.4 µM | Ratio IC50 (A549 [11]): >16

C[C@@H](O)/C=C/[C@H]1[C@H](CO)C[C@H](O)CC1(C)C
Activity [1]: Non-toxic | IC50 (SW480): > 10 µM | IC50 (A549 [2]): > 10 µM | IC50 (HL-60): > 10 µM | IC50 (SMMC-7721 [3]): > 10 µM | Activity [4]: Non-toxic | IC50 (MCF7 [5]): > 10 µM

C[C@H](O)/C=C/[C@@]1(O)[C@H](C)[C@H](O)[C@@H](O)CC1(C)C [WILSONOL A]
Activity [1]: Non-toxic | IC50 (SW480): > 10 µM | IC50 (A549 [2]): > 10 µM | IC50 (HL-60): > 10 µM | IC50 (SMMC-7721 [3]): > 10 µM | inhibition (T-cell): Active | Activity [4]: Non-toxic | IC50 (MCF7 [5]): > 10 µM

CC1=C(CC[C@@H](C)O)C(C)(C)C[C@H](O)[C@@H]1O
Activity [1]: Non-toxic | IC50 (SW480): > 10 µM | IC50 (A549 [2]): > 10 µM | IC50 (HL-60): > 10 µM | IC50 (SMMC-7721 [3]): > 10 µM | Activity [4]: Non-toxic | inhibition (B-cell): Active | IC50 (MCF7 [5]): > 10 µM

CC(=O)/C=C/[C@@]1(O)[C@H](C)[C@H](O[C@@H]2O[C@H](CO)[C@@H](O)[C@H](O)[C@H]2O)[C@@H](O)CC1(C)C
Activity [1]: Non-toxic | IC50 (SW480): > 10 µM | IC50 (A549 [2]): > 10 µM | IC50 (HL-60): > 10 µM | IC50 (SMMC-7721 [3]): > 10 µM | Activity [4]: Non-toxic | IC50 (MCF7 [5]): > 10 µM

C[C@@H]1C[C@H](O)CC(C)(C)[C@]1(O)CC[C@@H](C)O [WILSONOL F]
Activity [1]: Non-toxic | IC50 (SW480): > 10 µM | IC50 (A549 [2]): > 10 µM | IC50 (HL-60): > 10 µM | IC50 (SMMC-7721 [3]): > 10 µM | Activity [4]: Non-toxic | IC50 (MCF7 [5]): > 10 µM

C[C@@H](O)/C=C/[C@H]1C(CO)=CC(=O)CC1(C)C
IC50 (SW480): > 10 µM | IC50 (A549 [2]): > 10 µM | IC50 (HL-60): > 10 µM | IC50 (SMMC-7721 [3]): > 10 µM | IC50 (MCF7 [5]): > 10 µM

C[C@H](O)CCC1=C(CO)C[C@@H](O)CC1(C)C
Activity [1]: Non-toxic | IC50 (SW480): > 10 µM | IC50 (A549 [2]): > 10 µM | IC50 (HL-60): > 10 µM | IC50 (SMMC-7721 [3]): > 10 µM | inhibition (T-cell): Active | Activity [4]: Non-toxic | inhibition (B-cell): Active | IC50 (MCF7 [5]): > 10 µM

C[C@@H](O)/C=C/[C@@]1(O)[C@@H](C)C[C@H](O)CC1(C)C
Activity [1]: Non-toxic | IC50 (SW480): > 10 µM | IC50 (A549 [2]): > 10 µM | IC50 (HL-60): > 10 µM | IC50 (SMMC-7721 [3]): > 10 µM | inhibition (T-cell): Active | Activity [4]: Non-toxic | inhibition (B-cell): Active | IC50 (MCF7 [5]): > 10 µM

C[C@@H](O)/C=C/[C@@]1(O)C(C)(C)C[C@H](O)[C@@H](O)[C@@]1(C)O [WILSONOL H]
IC50 (SW480): > 10 µM | IC50 (A549 [2]): > 10 µM | IC50 (HL-60): > 10 µM | IC50 (SMMC-7721 [3]): > 10 µM | IC50 (MCF7 [5]): > 10 µM

CC(=O)/C=C/[C@@]1(O)[C@H](C)[C@H](O)[C@@H](O)CC1(C)C [WILSONOL C]
Activity [1]: Non-toxic | IC50 (SW480): > 10 µM | IC50 (A549 [2]): > 10 µM | IC50 (HL-60): > 10 µM | IC50 (SMMC-7721 [3]): > 10 µM | Activity [4]: Non-toxic | IC50 (MCF7 [5]): > 10 µM

COC(=O)/C=C(C)\C=C\[C@@]1(O)C(C)=CC(=O)CC1(C)C
Activity [1]: Non-toxic | IC50 (SW480): > 10 µM | IC50 (A549 [2]): > 10 µM | IC50 (HL-60): > 10 µM | IC50 (SMMC-7721 [3]): > 10 µM | inhibition (T-cell): inactive | Activity [4]: Non-toxic | inhibition (B-cell): inactive | IC50 (MCF7 [5]): > 10 µM

CC(O)/C=C/[C@H]1[C@H](C)[C@H](O)[C@@H](O)CC1(C)C (mixture of isomers) [WILSONOL E]
IC50 (SW480): > 10 µM | IC50 (A549 [2]): > 10 µM | IC50 (HL-60): > 10 µM | IC50 (SMMC-7721 [3]): > 10 µM | IC50 (MCF7 [5]): > 10 µM

C[C@@H](O)/C=C/[C@@H]1C(C)(C)[C@H](O)C[C@@H](O)[C@]1(C)O
IC50 (SW480): > 10 µM | IC50 (A549 [2]): > 10 µM | IC50 (HL-60): > 10 µM | IC50 (SMMC-7721 [3]): > 10 µM | IC50 (MCF7 [5]): > 10 µM

C[C@@H]1[C@H](O)[C@@H](O)CC(C)(C)[C@H]1/C=C/[C@H](C)O
Activity [1]: Non-toxic | IC50 (SW480): > 10 µM | IC50 (A549 [2]): > 10 µM | IC50 (HL-60): > 10 µM | IC50 (SMMC-7721 [3]): > 10 µM | Activity [4]: Non-toxic | IC50 (MCF7 [5]): > 10 µM
